One block for each compound: values may come before it. Active and inactive are the calls of the source. No cut-off for these calls is given here.
Columns and labels:
[1] = biological target: L-lactate dehydrogenase B chain (Sus scrofa) (UniProt P00336); assay: Binding affinity to porcine heart LDH at 2.14 mM measured every 2 mins for 10 mins by dynamic light scattering analysis
How it was run: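 DLS on filtered samples of 80 μN phLDH, 4 μM NADH and 2.14 mM inhibitor in 100 mM sodium phosphate pH 7.2 at room temperature. Autocorrelation functions and particle size distributions collected every 2 min for 10 min.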

[2] = biological target: L-lactate dehydrogenase B chain (Sus scrofa) (UniProt P00336); assay: Inhibition of oxamate binding to porcine heart LDH assessed as relative fluorescence intensity at 1000 uM using pyruvate as substrate and NADH as cofactor measured after 2 hrs by fluorescence spectra analysis (reference value: 0.775 +/- 0.013 a.u.)
[3] = biological target: L-lactate dehydrogenase B chain (Sus scrofa) (UniProt P00336); assay: Inhibition of oxamate binding to porcine heart LDH assessed as emission maximum at 1000 uM using pyruvate as substrate and NADH as cofactor measured after 2 hrs by fluorescence spectra analysis (reference value: 452.9 +/- 0.3 nanometer)
[4] = biological target: L-lactate dehydrogenase B chain (Sus scrofa) (UniProt P00336); assay: Inhibition of porcine heart LDH assessed as enzymatic hydride transfer lifetime using pyruvate as substrate and NADH as cofactor measured after 2 hrs by stopped flow spectrometric analysis (reference value: 3.73 +/- 0.0901 ms)
[5] = biological target: L-lactate dehydrogenase B chain (Sus scrofa) (UniProt P00336); assay: Inhibition of oxamate binding to porcine heart LDH assessed as emission maximum at 961 uM using pyruvate as substrate and NADH as cofactor measured after 2 hrs by fluorescence spectra analysis (reference value: 452.9 +/- 0.3 nanometer)
[6] = biological target: L-lactate dehydrogenase B chain (Sus scrofa) (UniProt P00336); assay: Inhibition of oxamate binding to porcine heart LDH assessed as relative fluorescence intensity at 35 uM using pyruvate as substrate and NADH as cofactor measured after 2 hrs by fluorescence spectra analysis (reference value: 0.775 +/- 0.013 a.u.)
[7] = biological target: L-lactate dehydrogenase B chain (Sus scrofa) (UniProt P00336); assay: Inhibition of oxamate binding to porcine heart LDH assessed as emission maximum at 6 uM using pyruvate as substrate and NADH as cofactor measured after 2 hrs by fluorescence spectra analysis (reference value: 452.9 +/- 0.36 nanometer)
[8] = biological target: L-lactate dehydrogenase B chain (Sus scrofa) (UniProt P00336); assay: Inhibition of oxamate binding to porcine heart LDH assessed as relative fluorescence intensity at 6 uM using pyruvate as substrate and NADH as cofactor measured after 2 hrs by fluorescence spectra analysis (reference value: 0.775 +/- 0.013 a.u.)
[9] = biological target: L-lactate dehydrogenase B chain (Sus scrofa) (UniProt P00336); assay: Inhibition of oxamate binding to porcine heart LDH assessed as relative fluorescence intensity at 961 uM using pyruvate as substrate and NADH as cofactor measured after 2 hrs by fluorescence spectra analysis (reference value: 0.775 +/- 0.013 a.u.)
[10] = biological target: L-lactate dehydrogenase B chain (Sus scrofa) (UniProt P00336); assay: Inhibition of oxamate binding to porcine heart LDH assessed as emission maximum at 35 uM using pyruvate as substrate and NADH as cofactor measured after 2 hrs by fluorescence spectra analysis (reference value: 452.9 +/- 0.3 nanometer)
[11] = biological target: L-lactate dehydrogenase B chain (Sus scrofa) (UniProt P00336); assay: Activation of porcine heart LDH at 1 mM using pyruvate as substrate and NADH as cofactor measured after 2 hrs by stopped-flow spectrometric method relative to control
How it was run: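 Pig heart LDH buffer-exchanged into 100 mM sodium phosphate pH 7.2, then preincubated 2 h at 4 °C with inhibitor. Final: 5 nN enzyme, 100 μM NADH, 300 μM sodium pyruvate, 37 °C. Stopped-flow mixing of enzyme:NADH:inhibitor with pyruvate, NADH loss read at 340 nm. Initial rates are linear fits averaged over five shots and expressed relative to uninhibited enzyme.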

NC(=O)c1cc(O)cc(O)c1 [12] = assay: (§1) Mixed inhibition of porcine heart LDH assessed as apparent Km for substrate at 50 uM using pyruvate as substrate and NADH as cofactor measured after 2 hrs by Michaelis-Menten plot analysis (reference value: 73 +/- 10 uM); details: Sus scrofa
CC(=O)Nc1cccc(O)c1 [13] = assay: as §1; details: Sus scrofa
CC(=O)Nc1cccc(O)c1 [14] = assay: Non-competitive inhibition of porcine heart LDH assessed as Kcat for cofactor at 50 uM using pyruvate as substrate and NADH as cofactor measured after 2 hrs by Michaelis-Menten plot analysis (reference value: 221 +/- 10 /sec); details: Sus scrofa
CC(=O)Nc1cccc(O)c1 [15] = assay: Non-competitive inhibition of porcine heart LDH assessed as apparent Km for cofactor at 50 uM using pyruvate as substrate and NADH as cofactor measured after 2 hrs by Michaelis-Menten plot analysis (reference value: 8 +/- 2 uM); details: Sus scrofa
CC(=O)Nc1cccc(O)c1 [16] = assay: Mixed inhibition of porcine heart LDH assessed as substrate Kcat at 10 uM using pyruvate as substrate and NADH as cofactor measured after 2 hrs by Michaelis-Menten plot analysis (reference value: 232 +/- 13 /sec); details: Sus scrofa
CC(=O)Nc1cccc(O)c1 [17] = assay: Mixed inhibition of porcine heart LDH assessed as substrate Kcat at 25 uM using pyruvate as substrate and NADH as cofactor measured after 2 hrs by Michaelis-Menten plot analysis (reference value: 232 +/- 13 /sec); details: Sus scrofa
NC(=O)c1cc(O)cc(O)c1 [18] = assay: Mixed inhibition of porcine heart LDH assessed as substrate Kcat at 50 uM using pyruvate as substrate and NADH as cofactor measured after 2 hrs by Michaelis-Menten plot analysis (reference value: 319 +/- 8 /sec); details: Sus scrofa
NC(=O)c1cc(O)cc(O)c1 [19] = assay: (§2) Mixed inhibition of porcine heart LDH assessed as apparent Km for substrate at 100 uM using pyruvate as substrate and NADH as cofactor measured after 2 hrs by Michaelis-Menten plot analysis (reference value: 73 +/- 10 uM); details: Sus scrofa
CC(=O)Nc1cccc(O)c1 [20] = assay: as §2; details: Sus scrofa
NC(=O)c1cc(O)cc(O)c1 [21] = assay: Mixed inhibition of porcine heart LDH assessed as substrate Kcat at 300 uM using pyruvate as substrate and NADH as cofactor measured after 2 hrs by Michaelis-Menten plot analysis (reference value: 319 +/- 8 /sec); details: Sus scrofa
NC(=O)c1cc(O)cc(O)c1 [22] = assay: Mixed inhibition of porcine heart LDH assessed as substrate Kcat at 10 uM using pyruvate as substrate and NADH as cofactor measured after 2 hrs by Michaelis-Menten plot analysis (reference value: 319 +/- 8 /sec); details: Sus scrofa
CC(=O)Nc1cccc(O)c1 [23] = assay: Non-competitive inhibition of porcine heart LDH assessed as apparent Km for cofactor at 300 uM using pyruvate as substrate and NADH as cofactor measured after 2 hrs by Michaelis-Menten plot analysis (reference value: 8 +/- 2 uM); details: Sus scrofa
CC(=O)Nc1cccc(O)c1 [24] = assay: Mixed inhibition of porcine heart LDH assessed as substrate Kcat at 50 uM using pyruvate as substrate and NADH as cofactor measured after 2 hrs by Michaelis-Menten plot analysis (reference value: 232 +/- 13 /sec); details: Sus scrofa
NC(=O)c1cc(O)cc(O)c1 [25] = assay: Mixed inhibition of porcine heart LDH assessed as substrate Kcat at 100 uM using pyruvate as substrate and NADH as cofactor measured after 2 hrs by Michaelis-Menten plot analysis (reference value: 319 +/- 8 /sec); details: Sus scrofa
NC(=O)c1cc(O)cc(O)c1 [26] = assay: (§3) Mixed inhibition of porcine heart LDH assessed as apparent Km for substrate at 10 uM using pyruvate as substrate and NADH as cofactor measured after 2 hrs by Michaelis-Menten plot analysis (reference value: 73 +/- 10 uM); details: Sus scrofa
CC(=O)Nc1cccc(O)c1 [27] = assay: as §3; details: Sus scrofa
CC(=O)Nc1cccc(O)c1 [28] = assay: Non-competitive inhibition of porcine heart LDH assessed as Kcat for cofactor at 300 uM using pyruvate as substrate and NADH as cofactor measured after 2 hrs by Michaelis-Menten plot analysis (reference value: 221 +/- 10 /sec); details: Sus scrofa
NC(=O)c1cc(O)cc(O)c1 [29] = assay: (§4) Mixed inhibition of porcine heart LDH assessed as apparent Km for substrate at 25 uM using pyruvate as substrate and NADH as cofactor measured after 2 hrs by Michaelis-Menten plot analysis (reference value: 73 +/- 10 uM); details: Sus scrofa
CC(=O)Nc1cccc(O)c1 [30] = assay: as §4; details: Sus scrofa
CC(=O)Nc1cccc(O)c1 [31] = assay: Mixed inhibition of porcine heart LDH assessed as substrate Kcat at 100 uM using pyruvate as substrate and NADH as cofactor measured after 2 hrs by Michaelis-Menten plot analysis (reference value: 232 +/- 13 /sec); details: Sus scrofa
NC(=O)c1cc(O)cc(O)c1 [32] = assay: (§5) Mixed inhibition of porcine heart LDH assessed as apparent Km for substrate at 300 uM using pyruvate as substrate and NADH as cofactor measured after 2 hrs by Michaelis-Menten plot analysis (reference value: 73 +/- 10 uM); details: Sus scrofa
CC(=O)Nc1cccc(O)c1 [33] = assay: as §5; details: Sus scrofa
CC(=O)Nc1cccc(O)c1 [34] = assay: Mixed inhibition of porcine heart LDH assessed as substrate Kcat at 300 uM using pyruvate as substrate and NADH as cofactor measured after 2 hrs by Michaelis-Menten plot analysis (reference value: 232 +/- 13 /sec); details: Sus scrofa
NC(=O)c1cc(O)cc(O)c1 [35] = assay: Mixed inhibition of porcine heart LDH assessed as substrate Kcat at 25 uM using pyruvate as substrate and NADH as cofactor measured after 2 hrs by Michaelis-Menten plot analysis (reference value: 319 +/- 8 /sec); details: Sus scrofa

Chain of L-lactate dehydrogenase B chain (Sus scrofa), P00336 (P00336 whole entry): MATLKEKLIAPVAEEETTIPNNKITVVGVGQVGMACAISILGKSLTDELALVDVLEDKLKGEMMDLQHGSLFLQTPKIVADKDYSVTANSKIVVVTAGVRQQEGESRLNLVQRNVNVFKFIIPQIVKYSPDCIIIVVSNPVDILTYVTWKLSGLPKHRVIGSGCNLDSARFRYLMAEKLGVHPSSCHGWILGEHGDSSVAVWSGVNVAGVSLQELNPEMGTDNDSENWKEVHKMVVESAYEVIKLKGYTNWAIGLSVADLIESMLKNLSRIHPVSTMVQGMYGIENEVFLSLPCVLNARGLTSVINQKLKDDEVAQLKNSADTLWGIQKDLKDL
Chain of L-lactate dehydrogenase B chain (Sus scrofa) (P00336 whole entry): as above

Compound: NC(=O)c1cc(O)cc(O)c1
- Activity [5]: 455 nm
- Activity [1]: Active
- RFU [6]: 0.759 a.u.
- Activity [7]: 453 nm
- RFU [8]: 0.764 a.u.
- RFU [9]: 0.773 a.u.
- Activity [10]: 453 nm

Compound: N[C@@H](Cc1c[nH]c2ccccc12)C(=O)O
- Activity [11]: < 24%

Compound: L-lactate dehydrogenase B chain (Sus scrofa), P00336
- Km (NC(=O)c1cc(O)cc(O)c1 [12]): 102 µM
- Km (CC(=O)Nc1cccc(O)c1 [13]): 155 µM
- kcat (CC(=O)Nc1cccc(O)c1 [14]): 190 s⁻¹
- Km (CC(=O)Nc1cccc(O)c1 [15]): 7 µM
- kcat (CC(=O)Nc1cccc(O)c1 [16]): 211 s⁻¹
- kcat (CC(=O)Nc1cccc(O)c1 [17]): 190 s⁻¹
- kcat (NC(=O)c1cc(O)cc(O)c1 [18]): 242 s⁻¹
- Km (NC(=O)c1cc(O)cc(O)c1 [19]): 116 µM
- Km (CC(=O)Nc1cccc(O)c1 [20]): 163 µM
- kcat (NC(=O)c1cc(O)cc(O)c1 [21]): 176 s⁻¹
- kcat (NC(=O)c1cc(O)cc(O)c1 [22]): 281 s⁻¹
- Km (CC(=O)Nc1cccc(O)c1 [23]): 7 µM
- kcat (CC(=O)Nc1cccc(O)c1 [24]): 175 s⁻¹
- kcat (NC(=O)c1cc(O)cc(O)c1 [25]): 216 s⁻¹
- Km (NC(=O)c1cc(O)cc(O)c1 [26]): 87 µM
- Km (CC(=O)Nc1cccc(O)c1 [27]): 98 µM
- kcat (CC(=O)Nc1cccc(O)c1 [28]): 191 s⁻¹
- Km (NC(=O)c1cc(O)cc(O)c1 [29]): 90 µM
- Km (CC(=O)Nc1cccc(O)c1 [30]): 98 µM
- kcat (CC(=O)Nc1cccc(O)c1 [31]): 211 s⁻¹
- Km (NC(=O)c1cc(O)cc(O)c1 [32]): 111 µM
- Km (CC(=O)Nc1cccc(O)c1 [33]): 133 µM
- kcat (CC(=O)Nc1cccc(O)c1 [34]): 132 s⁻¹
- kcat (NC(=O)c1cc(O)cc(O)c1 [35]): 229 s⁻¹

More lines, now with the values ahead:

- Activity [1]: Active
- RFU [2]: 0.793 a.u.
- Activity [3]: 449 nm
- TIME [4]: 1.09e-06 h
Compound: CC(=O)Nc1cccc(O)c1

- Activity [1]: Active
Compound: CC(=O)Nc1ccccc1
